This passage reports cytotoxicity results from ChEMBL document CHEMBL4513216, “Probing the Open Global Health Chemical Diversity Library for Multistage-Active Starting Points for Next-Generation Antimalarials” (ACS Infect Dis, 2020).

The data set in a line: Toxicity liver stage against HepG2, at 10uM. More on the design: test concentration 10 uM, cell line HepG2-A16-CD81EGFP. Type of data set: cell-based. The note with it: human, HepG2-A16-CD81EGFP cells; read-out: INHIBITION
Put shortly: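 Uninfected HepG2-A16-CD81EGFP cells, 3 × 10^3 per well, 1536-well, plated on prespotted compound at 10 μM final, parasite-free screening media added to match infected plates; puromycin 10 μM positive, DMSO 0.5% negative; run in parallel with 48 h PbLuc assay at 37 °C, 5% CO2; viability by CellTiter-Glo luminescence, normalized to controls.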
As to `CN(CCC(O)c1ccccc1)Cc1ccccc1C#N` (stereo unspecified), the cytotoxicity at 10 µM worked out at 6.87%.

With `COc1ccc(CN2CC(O)CN(C(=O)C3CCC3)CC2=O)cc1` (stereo unspecified), the cytotoxicity at 10 µM is -12.8%.

Take `CC(C)Cc1cc(C(=O)O)nc2[nH]c(=O)[nH]c(=O)c12`: the cytotoxicity at 10 µM is -0.508%.

With `COCCNC(=O)Cc1cnc(-n2cccc2)s1`, the cytotoxicity at 10 µM is -3.35%.

As for `CCS(=O)(=O)N1CC(c2nc(-c3ccncc3)no2)C1`, the cytotoxicity at 10 µM is -5.86%.

`COCC(=O)NCC(Cc1cccc(F)c1)n1cccc1` (stereo unspecified): the cytotoxicity at 10 µM worked out at 2.55%.

On to `O=C(CN1C(=O)CCC1=O)NCCc1nc(C2CC2)cc(C(F)(F)F)n1`, for which the cytotoxicity at 10 µM is -2.02%.

With `O=c1ccc2c([nH]1)CCN(S(=O)(=O)c1ccc3c(c1)CCCC3)C2`, the cytotoxicity at 10 µM was -4.63%.

Take `CC(C)CNC(=O)N1C[C@H]2CC[C@@]3(N=C(c4ccccc4)NC3=O)[C@H]2C1`: the cytotoxicity at 10 µM is -5.82%.

Consider `Cn1cc(CN2CCC3(CC2)CCN(Cc2ccccn2)CC3)cn1`, for which the cytotoxicity at 10 µM is 9.84%.

For `COCCC(=O)N1C[C@@H]2COC[C@]2(COCc2cccnc2)C1`, the cytotoxicity at 10 µM was -4.23%.

Regarding `CN1CCN(c2ncc3c(=O)n(Cc4ccco4)ccc3n2)CC1`, the cytotoxicity at 10 µM was -15.1%.

Regarding `COc1ccc2c(c1)C(=O)NC1(CC2)CCN(Cc2ccccc2)C1` (stereo unspecified), the cytotoxicity at 10 µM stood at 0.585%.

As for `CC(C)Nc1cccc(CC2CCN(S(C)(=O)=O)CC2)n1`, the cytotoxicity at 10 µM was -22.3%.

With `CNc1cc(C2CN(Cc3csc(C)n3)CCO2)nc(C)n1` (stereo unspecified), the cytotoxicity at 10 µM is -1.6%.

For the compound `Cc1nccc(C2CCCCN2Cc2ccc(F)cc2)n1` (stereo unspecified), the cytotoxicity at 10 µM is -6.06%.

As to `CC(C)NC(=O)C1(Cc2ccccc2-c2cccs2)CCNC1` (stereo unspecified), the cytotoxicity at 10 µM was -42%.

Turning to `COc1cccc(CN2CC[C@H](NC(C)=O)[C@@H](O)CC2)c1F`, the cytotoxicity at 10 µM is -8.63%.

For `O=C(c1ccncc1)N1CCCC1c1nc(O)cc(-c2ccccn2)n1` (stereo unspecified), the cytotoxicity at 10 µM was -9.08%.

Turning to `COc1ncc(CN2CCOC(C)(C(=O)N3CCOCC3)C2)cn1` (stereo unspecified), the cytotoxicity at 10 µM was -9.49%.

As for `CNc1cccc(C2CCCN(C(=O)c3coc(C)n3)C2)n1` (stereo unspecified), the cytotoxicity at 10 µM is -11.7%.

`Cc1ccn(CCC(=O)N2CCCC(Cc3cccnc3)C2)n1` (stereo unspecified): the cytotoxicity at 10 µM was -4.47%.

For `C[C@]1(O)CN(CC(=O)N2CCCC2)CC[C@@H]1Oc1cccc(F)c1`, the cytotoxicity at 10 µM is -19.1%.

Regarding `COc1ccc(C(C)NCc2cscn2)cc1Cn1cccn1` (stereo unspecified), the cytotoxicity at 10 µM came out at 3.01%.

With `CCN(CCNS(=O)(=O)N1CCOCC1)C(=O)OC(C)(C)C`, the cytotoxicity at 10 µM was determined as 19.9%.

`CN(CCOCC1CC1)C(=O)Nc1ccc([S+](C)[O-])c(F)c1` (stereo unspecified): the cytotoxicity at 10 µM is -1.7%.

In the case of `NS(=O)(=O)CCCNC(=O)c1cnc(-c2ccsc2)s1`, the cytotoxicity at 10 µM is -9.59%.

`COC(=O)c1cccc(CNC(=O)NCCC(F)(F)F)c1`: the cytotoxicity at 10 µM was -0.247%.

`N#Cc1ccc(NCC(=O)Nc2ccn(Cc3cccnc3)n2)cc1`: the cytotoxicity at 10 µM was -11.2%.

Take `COCCN(Cc1cccc(C#N)c1)Cc1nc(C)no1`: the cytotoxicity at 10 µM is 1.18%.

For the compound `CC(=O)N(c1ccc(C)cc1)c1nc(CN2CCCCC2C)cs1` (stereo unspecified), the cytotoxicity at 10 µM was -5.65%.

On to `N#Cc1cc(N2CCC(CS(N)(=O)=O)CC2)c2ccccc2n1`, for which the cytotoxicity at 10 µM is -11.4%.

`CC(c1cccnc1)N1CCN(CCCC#N)CC1` (stereo unspecified): the cytotoxicity at 10 µM was found to be 10.3%.

For `CN(C(=O)CCNC(=O)C1COc2ccccc21)c1ccccc1` (stereo unspecified), the cytotoxicity at 10 µM is -7.53%.

`CN1CC(C(=O)NCc2ccc(OCc3cccnc3)cc2)CC1=O` (stereo unspecified): the cytotoxicity at 10 µM is 17.7%.

With `CN(C)C(CNC(=O)NCCc1cccc(O)c1)c1ccco1` (stereo unspecified), the cytotoxicity at 10 µM is -4.36%.

`CCCS(=O)(=O)N1CCC(NC(=O)c2cc(C)c(CC)s2)CC1`: the cytotoxicity at 10 µM was determined as 18.4%.

Take `CS(=O)(=O)NCC(=O)N1CCCC1c1noc(C2CC2)n1` (stereo unspecified): the cytotoxicity at 10 µM came to 14.2%.

`Cc1cccc(N2CCOCC3(C2)CN(c2cccnc2)C(=O)CO3)n1` (stereo unspecified): the cytotoxicity at 10 µM is -4.96%.

As to `O=C(c1cnccn1)N1CCC2(CC1)CC(Oc1ccccc1)CO2` (stereo unspecified), the cytotoxicity at 10 µM is 2.74%.

Take `Nc1nccc(-c2c[nH]nc2C2CCCCC2)n1`: the cytotoxicity at 10 µM stood at 36.5%.

For the compound `CCC(C)N(Cc1cnc(NCC(=O)O)nc1)Cc1ccsc1` (stereo unspecified), the cytotoxicity at 10 µM worked out at 0.866%.

Regarding `O=C(N1CC(c2cccnc2)C1)C1(c2ccc(F)cc2)CCOCC1`, the cytotoxicity at 10 µM was -14.5%.

`CCOc1ccccc1C(C(=O)O)N(C)CC1CCOCC1` (stereo unspecified): the cytotoxicity at 10 µM was -4.36%.

For the compound `CC(=O)N1CCc2c(nc(N(C)C)nc2N(C)CC2CCCO2)C1` (stereo unspecified), the cytotoxicity at 10 µM was 1.9%.

As to `CSCC(=O)N1CCCC(CO)(CC2CC2)C1` (stereo unspecified), the cytotoxicity at 10 µM came to 4.38%.

On to `O=C(O)C1c2nc[nH]c2CCN1Cc1cc(-c2ccccc2)no1` (stereo unspecified), for which the cytotoxicity at 10 µM was -11.4%.

Turning to `CCOc1cc2c(cc1CN1CCC3(CCCNC3=O)C1)CCC2` (stereo unspecified), the cytotoxicity at 10 µM is 14.9%.

With `Cc1nnc(N2CCN(C)C3(CCC(=O)N(CCO)CC3)C2)s1` (stereo unspecified), the cytotoxicity at 10 µM is -9.2%.

Consider `CSCCc1n[nH]c2c1CN(S(=O)(=O)c1c(C)nn(C)c1C)CC2`, for which the cytotoxicity at 10 µM was 7.66%.

In the case of `CCOC(=O)C1(Cc2cccc(OC)c2)CCCN(Cc2ncc[nH]2)C1` (stereo unspecified), the cytotoxicity at 10 µM was 3.86%.

Take `Cc1noc(C)c1C(=O)N(Cc1ccsc1)CC1CCCO1` (stereo unspecified): the cytotoxicity at 10 µM was 3.91%.

Consider `Cc1ccccc1CSc1nc(N)cc(N2CCCC(C(N)=O)C2)n1` (stereo unspecified), for which the cytotoxicity at 10 µM was -2.32%.

For `CC(C)Cc1nc(CCn2cncn2)n(-c2ccc3c(c2)OCCO3)n1`, the cytotoxicity at 10 µM is 12.5%.

Regarding `CCOC(=O)CNC(=O)N1CCc2onc(-c3ccc(Cl)cc3)c2C1`, the cytotoxicity at 10 µM is -43.4%.

In the case of `CCc1n[nH]c(C(=O)N2CCC3(CCCN(CCOC)C3=O)C2)c1C` (stereo unspecified), the cytotoxicity at 10 µM worked out at 6.38%.

Turning to `CN(Cc1noc2c1CCCC2)C(=O)Cn1c(=O)cnc2ccccc21`, the cytotoxicity at 10 µM is -38.9%.

Consider `O=C1CCCN1CCC1CCN(C2CCCNC2)CC1` (stereo unspecified), for which the cytotoxicity at 10 µM amounted to 2.37%.

On to `COCC1(CNc2cc(C(C)C)nc(N)n2)CC1`, for which the cytotoxicity at 10 µM was 29.4%.

For the compound `Cc1cc(C2CCC2)nc(N(C)Cc2cc(-c3ccccn3)no2)n1`, the cytotoxicity at 10 µM worked out at 21.2%.

Consider `COc1ccc(CN2CCCn3cncc3C2)cc1Cn1cncn1`, for which the cytotoxicity at 10 µM turned out to be 5.63%.

Consider `O=C(c1ccc2cccnc2n1)N(Cc1ccsc1)CC1CCCO1` (stereo unspecified), for which the cytotoxicity at 10 µM was -15.1%.

As to `OC1(CN2CCN(c3cccc(C(F)(F)F)c3)CC2)CNCCOC1` (stereo unspecified), the cytotoxicity at 10 µM is -5.13%.

As for `CN1CCCN(c2nccc(-c3cc(C(=O)O)ccn3)n2)CC1`, the cytotoxicity at 10 µM was 13.1%.

As for `CC(C)COc1cccc(-c2nc3c([nH]2)CCNC3)c1`, the cytotoxicity at 10 µM stood at 4.48%.

Regarding `CN(CC(=O)N1CC(C)(C)[C@](O)(C2CC2)C1)Cc1ccncc1`, the cytotoxicity at 10 µM is -44.1%.

On to `CCc1ccc(CN(C)c2cc(COC)nc3ccnn23)cc1`, for which the cytotoxicity at 10 µM was determined as 3.52%.

Turning to `CC(C)c1cc(CN2CCC(N)CC2)on1`, the cytotoxicity at 10 µM is -10.7%.

`CN(C)C(=O)c1cccc(CN2CCOC(Cn3cncn3)C2)c1` (stereo unspecified): the cytotoxicity at 10 µM is -3.75%.

As for `CC(C)c1nccn1C1CCCN(C(=O)c2nccnc2N)C1` (stereo unspecified), the cytotoxicity at 10 µM came to 0.0264%.

In the case of `Cc1nc2cc(=O)[nH]n2c(C)c1CC(=O)NCc1ccc(C#N)cc1`, the cytotoxicity at 10 µM was -3.34%.

As for `c1cnn(CC2CCCN2Cc2ccc(-n3cccn3)cc2)c1` (stereo unspecified), the cytotoxicity at 10 µM was -4.8%.

For the compound `CC(C)c1nc(CN2CCCC2CN2CCCC2)cs1` (stereo unspecified), the cytotoxicity at 10 µM turned out to be 6.72%.

For the compound `CC(C)c1nc(C2CCCN2C(=O)c2cnc[nH]2)no1` (stereo unspecified), the cytotoxicity at 10 µM is -6.49%.

Turning to `CC(C)c1nnc2n1CCN(C(=O)c1cccc(C(F)(F)F)c1)C2`, the cytotoxicity at 10 µM was determined as 4.09%.

Take `CC(C)c1nc(C2CCCN(Cc3nnc(C4CC4)o3)C2)no1` (stereo unspecified): the cytotoxicity at 10 µM amounted to 5.65%.

Turning to `CSc1ccc(Cl)c(C(=O)N2CCCC(CNS(C)(=O)=O)C2)c1` (stereo unspecified), the cytotoxicity at 10 µM was -5.92%.

On to `O=C(CN1CCOC(Cn2cccn2)C1)Nc1nncs1` (stereo unspecified), for which the cytotoxicity at 10 µM stood at 4.79%.

As for `CCC(C)[C@H](N)c1nnc(SCC(=O)Nc2ccc(Br)cc2)o1` (stereo partly specified), the cytotoxicity at 10 µM is -3.48%.

For the compound `COc1ncc(CN2C[C@@H]3CC[C@@](O)(c4ccc(C)cn4)[C@@H]3C2)cn1`, the cytotoxicity at 10 µM is -10.3%.

On to `CCn1cncc1CN(Cc1ccc(OC)cc1OC)CC1CCCO1` (stereo unspecified), for which the cytotoxicity at 10 µM is -18%.

On to `Cn1cc(CN2CCO[C@@H]3CN(C4CCCC4)C[C@@H]3C2)cn1`, for which the cytotoxicity at 10 µM is -4.8%.

Turning to `CCN1CCC2(CC1)CC(NC(=O)c1csnn1)c1ccccc1O2` (stereo unspecified), the cytotoxicity at 10 µM was -116%.

For the compound `COc1ccccc1OCCc1cc(C2CCNC2)n[nH]1` (stereo unspecified), the cytotoxicity at 10 µM was -17.1%.

`CO[C@H]1CCN(Cc2ccoc2)C[C@@H]1Cc1ccccc1`: the cytotoxicity at 10 µM is -11.9%.

On to `Cc1cncc(C(=O)N2CCC3(CCCN(c4nncs4)C3)C2)c1` (stereo unspecified), for which the cytotoxicity at 10 µM is -99.4%.

With `c1csc(CN2CCO[C@H]3[C@H](OCC4CCCC4)CC[C@@H]32)n1`, the cytotoxicity at 10 µM is 6.09%.

Consider `c1csc(NCc2n[nH]c3c2CCN(CC2CC2)C3)n1`, for which the cytotoxicity at 10 µM is -0.733%.

On to `Cc1ncccc1NC(=O)[C@@H]1CCO[C@@H]2CCN(c3ccccc3)C[C@@H]21`, for which the cytotoxicity at 10 µM was determined as 6.7%.

For the compound `CNC(=O)NCC1CCC2(CCN(C(=O)c3cccnc3)CC2)CO1` (stereo unspecified), the cytotoxicity at 10 µM was -94.9%.

For the compound `CN1CC(=O)N(c2ccccc2)CC12CCN(CCO)C2` (stereo unspecified), the cytotoxicity at 10 µM was 3.16%.

On to `CN(Cc1ccco1)C[C@H]1OC[C@@H]2CCN(Cc3cccnc3)C[C@@H]21`, for which the cytotoxicity at 10 µM is -7.9%.

In the case of `O=C([C@H]1C[C@H]2CN(c3ncc(F)cn3)C[C@@H]1O2)N1CCCC1`, the cytotoxicity at 10 µM is -115%.

Take `CC(C)=CCN1C[C@@H]2CC[C@H]1CN(C(=O)CCc1nnc(C)[nH]1)C2`: the cytotoxicity at 10 µM is -6.57%.

`Cc1cnccc1CN1Cc2ccccc2OC2(CCC(CO)CC2)C1` (stereo unspecified): the cytotoxicity at 10 µM was -8.83%.

For the compound `CCOc1ccccc1CCn1cc2[nH]cccc-2c1=O`, the cytotoxicity at 10 µM turned out to be 13.6%.
